Test results reported in ChEMBL document CHEMBL5653630, “Activation of the p53-MDM4 regulatory axis defines the anti-tumour response to PRMT5 inhibition through its role in regulating cellular splicing” (Sci Rep, 2018).

What was measured:
5637 = test: Antiproliferative activity against human 5637 cells assessed as cell growth inhibition incubated for 6 days by celltiter-glo assay; format: functional; settings: Homo sapiens, 5637, 144 h; time 6 day
Outline: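 Cells seeded in 384-well plates and held 24 h, then treated in duplicate with a 20-point two-fold dilution series (≤29 μM top dose, ≤0.15% DMSO) for 6 days. CellTiter-Glo luminescence read on Day 0 and Day 6. 4-parameter fit; curves QC'd for population doubling ≥1.5. gIC50 = concentration at the midpoint between the DMSO and T0 values.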

HCC1143 = test: Antiproliferative activity against human HCC1143 cells assessed as cell growth inhibition viability incubated for 6 days by celltiter-glo assay; format: functional; settings: HCC1143, 144 h, time 6 day
Outline: (§1)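 Cells were seeded in 384-well plates and incubated 24 h, then treated in duplicate with a 20-point, 2-fold dilution series (top dose ≤29 μM, ≤0.15% DMSO) for 6 days. CellTiter-Glo luminescence was read on day 0 and day 6. A 4-parameter fit was used, and curves needed at least 1.5 population doublings. gIC50 is the midpoint of the growth window between DMSO and T0.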

HCC70 = test: Antiproliferative activity against human HCC70 cells assessed as cell growth inhibition incubated for 6 days by celltiter-glo assay; format: functional; settings: HCC70, 144 h, time 6 day; outline: as §1
HT-1376 = test: Antiproliferative activity against human HT-1376 cells assessed as cell growth inhibition incubated for 6 days by celltiter-glo assay; format: functional; settings: HT-1376, 144 h, time 6 day; outline: as §1
JeKo-1 = test: Antiproliferative activity against human JeKo-1 cells assessed as cell growth inhibition incubated for 6 days by celltiter-glo assay; format: functional; settings: JeKo-1, 144 h, time 6 day
Outline: (§2)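 Cells seeded in 384-well plates at an optimized density and held 24 h. Day 0: treated in duplicate with a 20-point two-fold series (top dose ≤29 μM, ≤0.15% DMSO) and incubated 6 days. CellTiter-Glo luminescence read at Day 0 and Day 6. Four-parameter fit. gIC50 = midpoint of the growth window between DMSO and T0. Curves required ≥1.5 population doublings.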

LP-1 = test: Antiproliferative activity against human LP-1 cells assessed as cell growth inhibition incubated for 6 days by celltiter-glo assay; format: functional; settings: LP-1, 144 h, time 6 day; outline: as §2
Maver1 = test: Antiproliferative activity against human MAVER-1 cells assessed as cell growth inhibition incubated for 6 days by celltiter-glo assay; format: functional; settings: Maver1, 144 h, time 6 day; outline: as §2
MDA-MB-231 = test: Antiproliferative activity against human MDA-MB-231 cells assessed as cell growth inhibition incubated for 6 days by celltiter-glo assay; format: functional; settings: MDA-MB-231, 144 h, time 6 day; outline: as §2
MDA-MB-468 = test: Antiproliferative activity against human MDA-MB-468 cells assessed as cell growth inhibition incubated for 6 days by celltiter-glo assay; format: functional; settings: MDA-MB-468, 144 h, time 6 day; outline: as §2
NU-DHL-1 = test: Antiproliferative activity against human NU-DHL-1 cells assessed as cell growth inhibition incubated for 6 days by celltiter-glo assay; format: functional; settings: NU-DHL-1, 144 h, time 6 day; outline: as §2
[1] = Antiproliferative activity against human PER-403 cells assessed as cell growth inhibition incubated for 6 days by celltiter-glo assay; format: functional; settings: PER-403, 144 h, time 6 day; outline: as §2
[2] = Antiproliferative activity against human PER-624 cells assessed as cell growth inhibition incubated for 6 days by celltiter-glo assay; format: functional; settings: PER-624, 144 h, time 6 day; outline: as §2
[3] = Antiproliferative activity against human PER-704 cells assessed as cell growth inhibition incubated for 6 days by celltiter-glo assay; format: functional; settings: PER-704, 144 h, time 6 day; outline: as §2
Rec1 = test: Antiproliferative activity against human REC1 cells assessed as cell growth inhibition incubated for 6 days by celltiter-glo assay; format: functional; settings: Rec1, 144 h, time 6 day; outline: as §2
RL = test: Antiproliferative activity against human RL cells assessed as cell growth inhibition incubated for 6 days by celltiter-glo assay; format: functional; settings: 144 h, time 6 day; outline: as §2
SF-295 = test: Antiproliferative activity against human SF-295 cells assessed as cell growth inhibition incubated for 6 days by celltiter-glo assay; format: functional; settings: SF-295, 144 h, time 6 day; outline: as §2
SF-539 = test: Antiproliferative activity against human SF-539 cells assessed as cell growth inhibition incubated for 6 days by celltiter-glo assay; format: functional; settings: SF-539, 144 h, time 6 day; outline: as §2
SK-BR-3 = test: Antiproliferative activity against human SK-BR-3 cells assessed as cell growth inhibition incubated for 6 days by celltiter-glo assay; format: functional; settings: SK-BR-3, 144 h, time 6 day; outline: as §2
SU-DHL10 = test: Antiproliferative activity against human SU-DHL-10 cells assessed as cell growth inhibition incubated for 6 days by celltiter-glo assay; format: functional; settings: SU-DHL10, 144 h, time 6 day; outline: as §2
SU-DHL-16 = test: Antiproliferative activity against human SU-DHL-16 cells assessed as cell growth inhibition incubated for 6 days by celltiter-glo assay; format: functional; settings: SU-DHL-16, 144 h, time 6 day; outline: as §2
SU-DHL-2 = test: Antiproliferative activity against human SUDHL2 cells assessed as cell growth inhibition incubated for 6 days by celltiter-glo assay; format: functional; settings: SU-DHL-2, 144 h, time 6 day; outline: as §2
SUD4 = test: Antiproliferative activity against human SU-DHL-4 cells assessed as cell growth inhibition incubated for 6 days by celltiter-glo assay; format: functional; settings: SU-DHL-4, 144 h, time 6 day; outline: as §2
SU-DHL-5 = test: Antiproliferative activity against human SU-DHL-5 cells assessed as cell growth inhibition incubated for 6 days by celltiter-glo assay; format: functional; settings: SU-DHL-5, 144 h, time 6 day; outline: as §2
SU-DHL-6 = test: Antiproliferative activity against human SU-DHL-6 cells assessed as cell growth inhibition incubated for 6 days by celltiter-glo assay; format: functional; settings: SU-DHL-6, 144 h, time 6 day; outline: as §2
SW780 = test: Antiproliferative activity against human SW780 cells assessed as cell growth inhibition incubated for 6 days by celltiter-glo assay; format: functional; settings: SW780, 144 h, time 6 day; outline: as §2
U2932 = test: Antiproliferative activity against human U2932 cells assessed as cell growth inhibition incubated for 6 days by celltiter-glo assay; format: functional; settings: U2932, 144 h, time 6 day; outline: as §2
U-2940 = test: Antiproliferative activity against human U-2940 cells assessed as cell growth inhibition incubated for 6 days by celltiter-glo assay; format: functional; settings: U-2940, 144 h, time 6 day; outline: as §2
U-87 MG = test: Antiproliferative activity against human U-87 MG cells assessed as cell growth inhibition incubated for 6 days by celltiter-glo assay; format: functional, U-87MG ATCC; settings: 144 h, time 6 day; outline: as §2
UMUC3 = test: Antiproliferative activity against human UMUC3 cells assessed as cell growth inhibition incubated for 6 days by celltiter-glo assay; format: functional; settings: UMUC3, 144 h, time 6 day; outline: as §2
WSUDLCL2 = test: Antiproliferative activity against human WSUDLCL2 cells assessed as cell growth inhibition incubated for 6 days by celltiter-glo assay; format: functional; settings: WSUDLCL2, 144 h, time 6 day; outline: as §2
WSU-NHL = test: Antiproliferative activity against human WSU-NHL cells assessed as cell growth inhibition incubated for 6 days by celltiter-glo assay; format: functional; settings: 144 h, time 6 day; outline: as §2
Z-138 = test: Antiproliferative activity against human Z138 cells assessed as cell growth inhibition incubated for 6 days by celltiter-glo assay; format: functional; settings: Z-138, 144 h, time 6 day; outline: as §2
ZR-75-1 = test: Antiproliferative activity against human ZR-75-1 cells assessed as cell growth inhibition incubated for 6 days by celltiter-glo assay; format: functional; settings: ZR-75-1, 144 h, time 6 day; outline: as §2

| GI50 (HCC1143) | GI50 (HT-1376) | GI50 (MDA-MB-231) | GI50 (MDA-MB-468) | GI50 (SK-BR-3) | GI50 (SU-DHL10) | GI50 (SU-DHL-16) | Structure (SMILES) | GI50 5637 | GI50 (HCC70) | GI50 (JeKo-1) | GI50 (LP-1) | GI50 (Maver1) | GI50 (NU-DHL-1) | GI50 [1] | GI50 [2] | GI50 [3] | GI50 (Rec1) | GI50 (RL) | GI50 (SF-295) | GI50 (SF-539) | other results |
| --- | --- | --- | --- | --- | --- | --- | --- | --- | --- | --- | --- | --- | --- | --- | --- | --- | --- | --- | --- | --- | --- |
| 246 nM | 17600 nM | 544 nM | 57 nM | 73 nM | 54 nM | 99 nM | CC(=O)N1CCC(Nc2cc(C(=O)NC[C@H](O)CN3CCc4ccccc4C3)ncn2)CC1 [PEMRAMETOSTAT] | 69 nM | 130 nM | 5400 nM | 1940 nM | 85 nM | 333 nM | 38 nM | 524 nM | 658 nM | 2110 nM | 14 nM | 24700 nM | 61 nM | GI50 (SU-DHL-2): 28 nM; GI50 (SUD4): 492 nM; GI50 (SU-DHL-5): 28 nM; GI50 (SU-DHL-6): 4 nM; GI50 (SW780): 290 nM; GI50 (U2932): 53 nM; GI50 (U-2940): 10200 nM; GI50 (U-87 MG): 40 nM; GI50 (UMUC3): 29300 nM; GI50 (WSUDLCL2): 82 nM; GI50 (WSU-NHL): 8 nM; GI50 (Z-138): 4 nM; GI50 (ZR-75-1): 11000 nM |
| 509 nM | 13100 nM | 2930 nM | 585 nM | 131 nM | 495 nM | 124 nM | O=C(NC[C@H](O)CN1CCc2ccccc2C1)c1ccnc(NC2CCC2)c1 | 143 nM | 522 nM | 6190 nM | 975 nM | 133 nM | 101 nM | 29 nM | 526 nM | 375 nM | 1990 nM | 1430 nM | 9840 nM | 75 nM | GI50 (SU-DHL-2): 86 nM; GI50 (SUD4): 571 nM; GI50 (SU-DHL-5): 132 nM; GI50 (SU-DHL-6): 13 nM; GI50 (SW780): 451 nM; GI50 (U2932): 336 nM; GI50 (U-2940): 2350 nM; GI50 (U-87 MG): 127 nM; GI50 (UMUC3): 19200 nM; GI50 (WSUDLCL2): 651 nM; GI50 (WSU-NHL): 76 nM; GI50 (Z-138): 14 nM; GI50 (ZR-75-1): 2620 nM |
